Data as given in ChEMBL document CHEMBL1177650, “Synthesis, structural elucidation and in vitro antiparasitic activity against Trypanosoma cruzi and Leishmania chagasi parasites of novel tetrahydro-1-benzazepine derivatives” (Bioorg Med Chem, 2010).

What was measured:
Leishmania chagasi [1] = test: Antileishmanial activity against Leishmania chagasi MHOM/BR/74/PP75 promastigotes after 72 hrs by haemocytometry; assay type: functional, organism-based; conditions: MHOM/BR/74/PP75, 72 h
Procedure, shortened: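 Late-phase L. chagasi promastigotes, grown at 28 °C in RPMI 1640 with hemin, HEPES and 10% hiSBF, exposed to threefold serial dilutions (0.3–100 μM) for 72 h at 28 °C; untreated controls. Growth inhibition from haemocytometer counts; IC50/IC90 by sigmoidal regression; triplicates, repeated twice.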

Trypanosoma cruzi [2] = test: Antitrypanosomal activity against Trypanosoma cruzi 320I01 amastigotes infected in african green monkey Vero cells after 5 days by Giemsa staining; assay type: functional, organism-based; conditions: 320I01, Vero, 120 h
Procedure, shortened: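 Vero cells (RPMI, 5% hiSBF, 37 °C, 5% CO2) infected 24 h with tissue-derived T. cruzi trypomastigotes at parasite:cell 10:1. Compound dilutions (top 100 μM) applied 5 days at 37 °C, 5% CO2, medium changed once at day 3. Infected cells scored per 300 cells on methanol-fixed Giemsa preparations; IC50/IC90 by sigmoidal regression; triplicates, two experiments.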

Trypanosoma cruzi [3] = test: Antitrypanosomal activity against Trypanosoma cruzi 320I01 epimastigotes after 72 hrs by haemocytometry; assay type: functional, organism-based; conditions: 320I01, 72 h
Procedure, shortened: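 Late-phase T. cruzi epimastigotes cultured in LIT medium with hiFCS at 28 °C; threefold serial dilutions (0.3–100 μM) for 72 h at 28 °C, untreated controls. Parasites counted in a haemocytometer; IC50/IC90 by sigmoidal regression; each concentration in triplicate, two experiments.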

[4] = Selectivity index, CC50 for human THP1 cells to IC50 for Leishmania chagasi MHOM/BR/74/PP75 amastigotes; assay type: functional, THP-1
Procedure, shortened: (§1)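 Selectivity index computed as CC50 in THP-1 cells divided by IC50 against the L. chagasi stage named in the line.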

[5] = Selectivity index, CC50 for african green monkey Vero cells to IC50 for Trypanosoma cruzi 320I01 amastigotes; assay type: functional
Procedure, shortened: (§2)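 Selectivity index computed as CC50 in Vero cells divided by IC50 against the T. cruzi stage named in the line.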

Leishmania chagasi [6] = test: Antileishmanial activity against Leishmania chagasi MHOM/BR/74/PP75 amastigotes infected in human THP1 cells after 5 days by Giemsa staining; assay type: functional, organism-based; conditions: MHOM/BR/74/PP75, THP-1, 120 h
Procedure, shortened: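 THP-1 cells (RPMI, 5% hiSBF, 37 °C, 5% CO2) transformed, then infected 24 h with late-phase L. chagasi promastigotes at parasite:cell 10:1. Treated with compound dilutions (top 100 μM) 5 days at 37 °C, 5% CO2, medium changed once after 3 days. Infected cells counted per 300 cells on methanol-fixed Giemsa slides; IC50/IC90 by sigmoidal regression; triplicates, repeated twice.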

[7] = Selectivity index, CC50 for human THP1 cells to IC50 for Leishmania chagasi MHOM/BR/74/PP75 promastigotes; assay type: functional, THP-1; procedure, shortened: as §1
[8] = Selectivity index, CC50 for african green monkey Vero cells to IC50 for Trypanosoma cruzi 320I01 epimastigote; assay type: functional; procedure, shortened: as §2
[9] = Cytotoxicity against african green monkey Vero cells after 72 hrs by MTT assay; assay type: cell-based; conditions: chlorocebus sabaeus
Procedure, shortened: (§3)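 Vero or transformed THP-1 cells incubated with compound (0.3–300 μM) 72 h at 37 °C, 5% CO2; untreated controls. MTT read-out, formazan OD at 580 nm; % cytotoxicity = 100 × (OD control − OD treated)/OD control. CC50/CC90 by sigmoidal regression; triplicates, repeated twice. DMSO stocks 100× concentrated, diluted in medium.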

[10] = Cytotoxicity against human THP1 cells after 72 hrs by MTT assay; assay type: cell-based; conditions: THP-1 cells; procedure, shortened: as §3

Structure (SMILES) | IC50 (Leishmania chagasi [1]) [µM] | IC90 (Leishmania chagasi [1]) [µM] | IC50 (Trypanosoma cruzi [2]) [µM] | IC90 (Trypanosoma cruzi [2]) [µM] | IC50 (Trypanosoma cruzi [3]) [µM] | IC90 (Trypanosoma cruzi [3]) [µM] | Selectivity Index [4] | Selectivity Index [5] | IC50 (Leishmania chagasi [6]) [µM] | IC90 (Leishmania chagasi [6]) [µM] | Selectivity Index [7] | Selectivity Index [8] | CC50 at 72 h [9] [µM] | CC90 at 72 h [9] [µM] | CC50 at 72 h [10] [µM] | CC90 at 72 h [10] [µM]
Clc1ccccc1[C@@H]1C[C@@H]2Cc3ccccc3N1O2 (relative stereo) | 25.1 | > 100 | > 100 | > 100 | 19.4 | 57.8 | >1 | >1 | > 100 | > 100 | 4.37 | 5.71 | 111 | > 300 | 110 | 211
Cc1cccc([C@@H]2C[C@@H]3Cc4ccccc4N2O3)c1 (relative stereo) | 52 | > 100 | > 100 | > 100 | 76.7 | > 100 | >3 | >3 | > 100 | > 100 | >5 | >4 | > 300 | > 300 | > 300 | > 300
Fc1ccc2c(c1)C[C@H]1C[C@@H](c3ccccc3)N2O1 (relative stereo) | 47.6 | > 100 | > 100 | > 100 | 7.68 | 54.1 | >3 | >3 | > 100 | > 100 | >6 | >39 | > 300 | > 300 | > 300 | > 300
Clc1ccc([C@@H]2C[C@@H]3Cc4ccccc4N2O3)cc1 (relative stereo) | 38.3 | 67.5 | 45.4 | 66.8 | 34.2 | 89.4 | >3 | >6 | > 100 | > 100 | >7 | >8 | > 300 | > 300 | > 300 | > 300
Clc1cccc([C@@H]2C[C@@H]3Cc4ccccc4N2O3)c1 (relative stereo) | 49.1 | 70.7 | > 100 | > 100 | 45.8 | > 100 | >1 | >3 | > 100 | > 100 | 2.73 | >6 | > 300 | > 300 | 134 | > 300
Cc1ccc2c(c1)C[C@H]1C[C@@H](c3ccccc3Cl)N2O1 (relative stereo) | 41.7 | 49.5 | 51.9 | > 100 | 14.3 | 30.4 | >0.66 | 0.96 | > 100 | > 100 | 1.6 | 3.51 | 50.2 | > 300 | 66.8 | 109
Clc1ccc2c(c1)C[C@H]1C[C@@H](c3ccccc3Cl)N2O1 (relative stereo) | 51.3 | > 100 | > 100 | > 100 | 17.6 | 43.9 | >3 | >1 | > 100 | > 100 | >5 | 6.17 | 109 | > 300 | > 300 | > 300
Fc1ccccc1[C@@H]1C[C@@H]2Cc3cc(Cl)ccc3N1O2 (relative stereo) | 23.8 | 67.3 | > 100 | > 100 | 18.9 | 38.1 | >3 | >1 | > 100 | > 100 | >12 | 6.51 | 123 | > 300 | > 300 | > 300
Fc1ccccc1[C@@H]1C[C@@H]2Cc3ccccc3N1O2 (relative stereo) | 40.5 | 47 | 58.6 | 96.4 | > 100 | > 100 | >2 | >5 | > 100 | > 100 | 4.93 | >3 | > 300 | > 300 | 200 | > 300
Cc1ccc([C@@H]2C[C@@H]3Cc4cc(C)ccc4N2O3)cc1 (relative stereo) | 99 | > 100 | 45.3 | 90 | 23.2 | 85.4 | >0.74 | 4.6 | > 100 | > 100 | 0.75 | 8.97 | 208 | > 300 | 74 | 126
Clc1ccc([C@@H]2C[C@@H]3Cc4cc(Cl)ccc4N2O3)cc1 (relative stereo) | 33.2 | 50.1 | > 100 | > 100 | 15 | > 100 | >3 | >3 | > 100 | > 100 | >9 | >20 | > 300 | > 300 | > 300 | > 300
Fc1ccc([C@@H]2C[C@@H]3Cc4ccccc4N2O3)cc1 (relative stereo) | > 100 | > 100 | > 100 | > 100 | > 100 | > 100 | >1 | >3 | > 100 | > 100 | >1 | >3 | > 300 | > 300 | 183 | > 300
COc1cccc([C@@H]2C[C@@H]3Cc4ccccc4N2O3)c1 (relative stereo) | 54.7 | > 100 | > 100 | > 100 | > 100 | > 100 | >3 | >3 | > 100 | > 100 | >5 | >3 | > 300 | > 300 | > 300 | > 300
Clc1ccc2c(c1)C[C@H]1C[C@@H](c3ccc(Br)cc3)N2O1 (relative stereo) | 32.5 | 42.2 | 60.6 | > 95.4 | 30.1 | > 100 | >2 | >4 | > 95.4 | > 95.4 | 7.24 | >10 | > 300 | > 287 | 236 | > 287
Fc1ccc2c(c1)C[C@H]1C[C@@H](c3ccc(Cl)cc3)N2O1 (relative stereo) | 35.2 | 41.8 | 40.2 | 104 | 35.4 | 85.8 | >3 | >7 | > 100 | > 100 | >8 | >8 | > 300 | > 300 | > 300 | > 300
